Screening results deposited in PubChem by The Scripps Research Institute Molecular Screening Center.
SIAE primary: inhibitors of human sialic acid acetylesterase SIAE | Q9HAT2 | SIAE FP-Rh probe binding, fluorescence polarization | inhibition, % at 9.66 µM | 0.69% of 370,000 active | AID 1053197;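 active means inhibition above a cutoff: mean of compounds within the control limits plus 3 SD of those, cut at about 17% in these data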;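 further: 0% = plate median of compound wells and 100% = probe without SIAE protein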
rCAG RNA binder: r(CAG) repeat RNA binding; TO-PRO-1 dye displacement fluorescence; inhibition, % at 3 µM; 1.3% of 370,000 active;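 active means inhibition above the plate cutoff, the mean of all test compounds on that plate plus 3 SD, cut at about 35% in these data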;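 further: 0% = DMSO alone and 100% = 100 µM mitoxantrone as full dye displacement; higher means more dye released from RNA so lower well fluorescence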
ABHD4 inh: ABHD4 (mouse) inhibition, primary FP screen | purified mABHD4, FP-Rh probe fluorescence polarization | inhibition, % at 8.92 µM | 0.54% of 370,000 active;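 active means inhibition exceeding the mean over every tested compound plus 3 SD, cut at about 30% in these data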;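 further: 0% = plate median of compound wells and 100% = S159A mutant with DMSO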
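System: mouse ABHD4 enzyme, wild type / Medium: HEPES pH 7.0, NaCl, Pluronic buffer / Reagent: FP-Rh activity-based fluorescent probe / Control set: S159A mutant high control, sample median low control / Detection: fluorescence polarization with parallel and perpendicular emission, 525/598 nm / Schedule: 45 min + 60 min at 25 °C / Compound dosing: 8.92 µM, single dose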
PRMT1 FP inh: PRMT1 (human) inhibition, primary screen; recombinant PRMT1, activity-based probe fluorescence polarization; Q99873; AID 652257; 1.3% of 370,000 active; inhibition, % at 2.79 µM;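 active means inhibition above about 21% made by adding two undisclosed values, limit read from the data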
HTRA1 inh: blocks human HTRA1 serine peptidase. Q92743. recombinant HTRA1, FP-rhodamine activity-based probe, fluorescence polarization. 0.5% of 340,000 active. AID 504803. inhibition, % at 5.96 µM; in the data active means inhibition above about 36%;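 further: 0% = enzyme with DMSO and 100% = wells lacking enzyme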
Target sequence (Q92743 whole entry, looked up): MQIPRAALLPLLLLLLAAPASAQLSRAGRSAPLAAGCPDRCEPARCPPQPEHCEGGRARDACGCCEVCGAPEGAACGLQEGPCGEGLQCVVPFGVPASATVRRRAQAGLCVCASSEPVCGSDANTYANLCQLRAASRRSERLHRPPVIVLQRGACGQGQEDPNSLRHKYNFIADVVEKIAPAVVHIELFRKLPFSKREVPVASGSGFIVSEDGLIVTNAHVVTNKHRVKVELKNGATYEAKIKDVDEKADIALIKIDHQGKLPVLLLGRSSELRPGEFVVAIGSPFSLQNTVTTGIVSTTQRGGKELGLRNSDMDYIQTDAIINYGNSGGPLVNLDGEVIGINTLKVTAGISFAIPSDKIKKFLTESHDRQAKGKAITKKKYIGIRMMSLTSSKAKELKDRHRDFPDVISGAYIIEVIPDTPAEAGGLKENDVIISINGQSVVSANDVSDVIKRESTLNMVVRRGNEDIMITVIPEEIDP
rCAG bind conf: r(CAG) RNA repeat binding, confirmation. shares compounds with rCAG RNA binder. 70% of 4,300 active. inhibition, % at 3 µM. TO-PRO-1 dye displacement fluorescence;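 active means inhibition above a per-plate cutoff, the mean inhibition of sample wells plus 3 SD, cut at about 35% in these data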;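 further: loss of TO-PRO-1 fluorescence as compound displaces dye from 1x1 AA loop RNA; 0% = DMSO only wells and 100% = 100 µM mitoxantrone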
dCAG dye counter: disrupts DNA CAG TO-PRO-1 complex, flagging rCAG hits; shares compounds with rCAG RNA binder; d(CAG) DNA oligo TO-PRO-1 dye displacement, fluorescence; inhibition, % at 3 µM; 94% of 4,300 active;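 active means inhibition above its plate's cutoff, the mean test-well inhibition plus 3 SD, cut at about 4.8% in these data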;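 further: 0% = DNA dye mix with DMSO and 100% = 100 µM mitoxantrone; hits displace the dye from DNA and so lower well fluorescence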
DNA CAG DR: counter-screen for rCAG binders: inhibitors of DNA CAG TO-PRO-1 complex; shares compounds with rCAG RNA binder; DNA CAG/GTC duplex TO-PRO-1 dye displacement fluorescence; IC50, µM; 20% of 250 active; in the data active means IC50 below about 10 µM
Numbers without * were called inactive; i = inactive; . = no result given. Only some compounds are listed: those with a hit (about 3.3% of all), similar ones and a draw of the others.

SMILES | SIAE primary | rCAG RNA binder | ABHD4 inh | PRMT1 FP inh | HTRA1 inh | rCAG bind conf | dCAG dye counter | others
O=c1[nH]c2ccc(S(=O)(=O)N3CCC(Cc4ccccc4)CC3)cc2o1 | -1 | 48* | -8 | -3 | -10 | 46* | 14*
O=C(N/N=C/c1cccnc1)c1ccc(O)cc1 | 5 | -1 | -1 | -3 | 1 | . | .
COC(=O)Cn1c(=O)c2c(n(Cc3ccccc3)c1=O)N/C(=C/c1ccc(OC)cc1)C2=O | 2 | 75* | 1 | 3 | -1 | 79* | 34* | DNA CAG DR=4*
Nc1nc(SCc2nnc(SCC(=O)O)n2-c2ccccc2)nc2sc3c(c12)CCCC3 | -9 | 61* | -7 | 4 | 4 | 69* | 23* | DNA CAG DR=>30
O=C(NCc1cccnc1)C(=O)C1C(=O)Nc2ccccc21 (stereo unspecified) | 2 | -4 | 8 | 3 | 6 | . | .
CCCNC(=O)C1CCN(S(=O)(=O)c2ccc3nc4c(c(C(=O)O)c3c2)CCCCC4)CC1 | 1 | 2 | 0 | -2 | 4 | . | .
FC(F)Sc1ccc(NC(=S)NC2CCCC2)cc1 | -2 | -2 | -5 | 2 | -6 | . | .
CCOC(=O)c1sc(N2C(=O)C(O)=C(C(=O)c3ccco3)C2c2cccc([N+](=O)[O-])c2)nc1C (stereo unspecified) | -29 | 70* | -68 | 3 | -47 | 82* | 50*
Cc1ccc(C(=O)N/C(=C\c2ccc(Br)cc2)c2nc(=S)[nH][nH]2)cc1 | -14 | 41* | -25 | 0 | -67 | 53* | 23*
Clc1cccc(Cc2c(-c3cccc(Br)c3)nc3ccc(Cl)cn23)c1 | -10 | 45* | -79 | 0 | . | 26 | 9.9*
CCCC/C=C1/[C@H](c2ccccc2)N(C)C2=N[C@@H](c3ccccc3)CC(=O)N21 | 1 | . | -5 | 3 | . | . | .
CSc1nc(SCC(=O)O)c2sc3nc(-c4ccccc4)c4c(c3c2n1)CCC4 | -31 | 39* | -12 | 4 | -51 | 63* | 38*
O=S(=O)(c1ccc2c(c1)OCCO2)N1C[C@@H]2C[C@H]1CN2S(=O)(=O)c1c(F)cccc1F | 2 | -1 | -1 | -1 | 0 | . | .
COc1cccc(C(=O)n2ccc3ccc(-c4ccc5ccn(Cc6ccccc6)c5c4)cc32)c1 | -7 | 16 | -18 | -2 | . | . | .
O=C(CN1CCN(Cc2ccccc2)CC1)N/N=C\c1c2ccccc2cc2ccccc12 | 5 | 3 | 5 | -4 | . | . | .
O=C(/C=C/c1cccs1)NC(=S)Nc1ccc(S(=O)(=O)Nc2ccccc2C(F)(F)F)cc1 | -2 | 56* | -16 | -1 | -82 | 70* | 32* | DNA CAG DR=i
CCS(=O)(=O)C1=NN2C(=N)/C(=C\c3ccc(OC(=O)c4ccco4)c(OC)c3)C(=O)N=C2S1 | -5 | 52* | 0 | 5 | -2 | 80* | 47*
CCC(C)c1ccc(C2C3=C(Nc4nc(N)[nH]c(=O)c42)c2ccccc2C3=O)cc1 (stereo unspecified) | -1 | 43* | 14 | 0 | 18 | 47* | 29*
COC(=O)[C@]1(C)CCC[C@@]2(C)C3CC[C@@]4(C)C[C@]3(CCC21)CC(=O)N4Cc1ccc(OC)cc1 (stereo partly specified) | -1 | -1 | -7 | 1 | -68 | . | .
CNC(=O)CCc1nc(-c2ccc(C(C)C)cc2)no1 | 7 | . | 3 | -2 | . | . | .
COc1ccc(NC(=O)c2cncc(Br)c2)cc1S(=O)(=O)N1CCCCC1 | 3 | 2 | 11 | -3 | -30 | . | .
CCCCC1CC2=C(C(=O)OC(C)(C)O2)C(c2cccc3ccccc23)O1 (stereo unspecified) | -5 | 2 | -5 | 1 | . | . | .
Cc1ccc(S(=O)(=O)N2[C@@H](c3ccc(Cl)cc3)C(C(=O)O)=CC[C@H]2c2cccc(Cl)c2)cc1 | -2 | 13 | -8 | 1 | -10 | . | .
CCCCCCOC(=O)Nc1ccc(S(=O)(=O)Nc2cccc([N+](=O)[O-])c2)cc1 | -11 | 45* | -34 | -4 | -45 | 46* | 14*
NNS(=O)(=O)c1ccc2c(c1)Cc1cc(S(=O)(=O)NN)ccc1-2 | -17 | 42* | -1 | 10 | -43 | 6 | 4
